Assay outcomes from PubChem.
hIAP act – human IAP activation; 330,000 tested, 0.16% active; AID 2524; P09923; purified human IAP, CDP-Star luminescence, 30 min; active compounds read high; 1 = vehicle-only enzyme, 0 = enzyme-free background; activation factor at 10 µM;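 active = activation factor of the enzyme at least 2-fold when tested at 20 µM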
Target sequence (P09923 whole entry, looked up): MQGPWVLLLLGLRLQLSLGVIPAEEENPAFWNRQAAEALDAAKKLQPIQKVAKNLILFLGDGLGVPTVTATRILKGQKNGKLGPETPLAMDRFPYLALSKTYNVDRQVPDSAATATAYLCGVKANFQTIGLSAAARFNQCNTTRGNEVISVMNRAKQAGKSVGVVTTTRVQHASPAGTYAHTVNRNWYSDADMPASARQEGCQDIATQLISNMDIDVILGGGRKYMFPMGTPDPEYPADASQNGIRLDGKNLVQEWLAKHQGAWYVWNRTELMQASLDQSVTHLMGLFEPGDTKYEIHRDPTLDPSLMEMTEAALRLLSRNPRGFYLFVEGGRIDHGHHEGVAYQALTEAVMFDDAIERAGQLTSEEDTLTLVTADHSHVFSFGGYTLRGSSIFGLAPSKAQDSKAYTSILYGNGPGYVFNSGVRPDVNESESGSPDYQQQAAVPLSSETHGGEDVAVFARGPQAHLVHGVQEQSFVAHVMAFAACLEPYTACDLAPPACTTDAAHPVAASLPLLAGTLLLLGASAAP
bIAP act – intestinal alkaline phosphatase (bovine) activation; purified bovine IAP, CDP-star luminescence, 30 min; active compounds read high; fold of DMSO-control signal, blank-subtracted; activation factor at 20 µM; 200,000 tested, 0.17% active;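 active = activation factor of 2 or more at 20 µM, a signal rise over negative controls twice the positive control's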
mIAP inh – mouse IAP inhibition; purified mouse IAP, CDP-Star luminescence, 30 min; AID 2806; 330,000 tested, 0.2% active; inhibition, % at 10 µM;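 active = inhibition of at least 40% at 10 µM in the primary screen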;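 also: plate controls were DMSO with enzyme for no effect and no enzyme wells for full effect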
mIAP act – increases mouse intestinal alkaline phosphatase activity; activation factor at 10 µM; 330,000 tested, 0.24% active; muIAP, CDP-Star luminescence, 30 min; active compounds read high; 1 = vehicle-only enzyme signal, 0 = enzyme-free wells;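 active = activation factor of at least 2 at 20 µM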
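System: Mouse IAP enzyme | Also added: CDP-Star substrate | Dosing: Compounds dispensed in DMSO | Schedule: 30 min enzyme-substrate-compound incubation at room temperature | Technique: Chemiluminescence readout | Control set: DMSO-only wells and no-enzyme negative control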
bIAP inh – blocks bovine intestinal alkaline phosphatase activity; purified bovine IAP, CDP-star luminescence, 30 min; inhibition, % at 20 µM; 190,000 tested, under 10 active;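 active = over 50% inhibition of intestinal alkaline phosphatase at 20 µM in the single-dose screen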
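System: Purified bovine intestinal alkaline phosphatase (IAP) enzyme | Input: IAP diluted 1/65,000,000 in the well | Also added: CDP-star chemiluminescent phosphatase substrate, 30 µM final | Dosing: 20 µM single dose | Times: Enzyme reaction for 30 min at room temperature | Detection: Luminescence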
hIAP inh – human IAP inhibition | P09923 | purified IAP, CDP-Star luminescence, 30 min | inhibition, % at 10 µM | 330,000 tested, 0.12% active;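 active = inhibition reaching a set limit with compound at 10 µM in the primary screen, cut at about 35% in these data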;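 also: plate controls were DMSO wells with enzyme for no effect and no-enzyme buffer wells for full effect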
hIAP act confirm – human IAP activation confirmation; shares compounds with hIAP act; purified IAP, CDP-Star luminescence, 30 min; active compounds read low; activation (%Activity, negative = activation), % at 8.3 µM; 880 tested, 10% active; AID 434926;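 active = at least twofold enzyme activation in any of six single-dose repeats, which the averaged readout prints as negative percent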
* marks the source's active call; other numbers are inactive results; x = not tested or not shown. Sampled rows, rich in hits. Any-hit rate of the full collection: about 0.72%.

SMILES | hIAP act | bIAP act | mIAP inh | mIAP act | bIAP inh | hIAP inh | hIAP act confirm
COc1ccc(CNC(=O)c2csc(Cc3ccccc3)n2)cc1 | 2* | 0.9 | 10 | 0.9 | 9 | -105 | 9
Cc1ccc(-c2cc(C(=O)N3CCc4ccccc4C3)[nH]n2)cc1C | 2.5* | x | -44 | 1.4 | x | -149 | 6
Cc1ccc(SC(C)C(=O)Nc2ncn[nH]2)cc1 (configuration not stated) | 2.4* | 1.5 | -16 | 1.2 | -52 | -139 | 11
CNc1ccc(S(=O)(=O)NCC(=O)NCCCc2ccccc2)cc1[N+](=O)[O-] | 0.65 | x | -9 | 1.1 | x | 35* | 5
O=S(=O)(Nc1nc2ccccc2nc1NCc1ccco1)c1ccc(Cl)cc1 | 1.1 | 1.1 | 10 | 0.9 | -14 | -9 | x
O=C(NN=Cc1ccc(O)cc1)c1ccccc1NS(=O)(=O)c1cccs1 | 1.1 | x | -3 | 1 | x | -8 | x
O=C(CCc1ccccc1)Nc1ccnn1C1CCN(C/C=C/c2ccccc2)CC1 | 1.9 | x | -53 | 1.5 | x | -89 | x
Oc1c(CN2CCCC(C(F)(F)F)C2)cc(Cl)c2ccccc12 (configuration not stated) | 0.96 | x | -2 | 1 | x | 4 | x
C#CCOCCOCCOCCNc1nc(N2CCOCC2)nc(N2CCN(C(=O)[C@H]([C@@H](C)CC)n3cc(CCCN=C(N)N)nn3)CC2)n1 | 0.95 | 0.9 | -16 | 1.2 | 7 | 5 | x
COc1ccc(Br)cc1/C=N/N1C(=O)CSC1=S | 1.1 | x | 19 | 0.81 | x | -8 | x
O=C(NCc1ccccc1)NC12CC3CC(CC(C3)C1)C2 | 0.95 | x | -10 | 1.1 | x | 5 | x
COc1cc(C(=O)NNC(=O)c2cc(-c3ccccc3)n[nH]2)cc(OC)c1C | 2.5* | x | -6 | 1.1 | x | -149 | -42
Cc1ccc(CN2CCC(C(=O)Nc3cccc(-c4cccc(F)c4)c3)CC2)o1 | 2.2* | x | -142 | 2.4* | x | -122 | 2
CCCCN1CC(=O)N2[C@H](c3ccc(OC)cc3)[C@@H]3C(=O)N(CC)C(=O)[C@@H]3[C@]2(C)C1=O | 1 | x | -4 | 1 | x | 0 | x
O=C(NC(=S)Nc1ccccc1N1CCCC1)c1ccccc1Br | 1.1 | x | 34 | 0.67 | x | -13 | x
Cc1c(C(=O)Nc2ccccc2F)sc2ncn(CC(=O)N3CCOCC3)c(=O)c12 | 1.1 | x | 0 | 1 | x | -10 | x
Cc1[nH]nc(-c2ccc(O)cc2O)c1Oc1ccccc1 | 2.1* | 1.2 | -26 | 1.3 | -16 | -107 | -17
Clc1ccc(-c2nc(-c3ccccn3)no2)cc1Cl | 2.1* | 0.9 | 3 | 0.97 | 10 | -110 | 3
Cc1ccc(NC(=O)NCCN2CCCCC2)cc1C | 0.81 | x | -29 | 1.3 | x | 19 | x
Cc1ccc(NC2CCCCC2NS(=O)(=O)c2ccccc2)c(C)c1 (configuration not stated) | 1.1 | x | -1 | 1 | x | -7 | x
COc1ccccc1N(CC(=O)Nc1ccc(Cc2ccncc2)cc1)S(=O)(=O)c1ccccc1 | 1.2 | x | -22 | 1.2 | x | -23 | x
CC(=O)c1cccc(NC(=O)CCc2nnc3ccc(NCc4ccc5c(c4)OCO5)nn23)c1 | 1.1 | x | -5 | 1.1 | x | -9 | x
Cc1ccccc1CN1CCC(n2nccc2NC(=O)CCCc2ccccc2)CC1 | 2.9* | x | -89 | 1.9 | x | -190 | 26
Cc1ccc(NC(=O)CCS(=O)(=O)c2cc3c(cc2Cl)NC(=O)CO3)cc1 | 0.63 | x | 3 | 0.97 | x | 37* | -42
O=C(NC(=S)NNC(=O)c1ccccc1O)c1ccc(F)cc1 | 2.1* | x | 31 | 0.69 | x | -108 | 62
SMILES | hIAP act | bIAP act | mIAP inh | mIAP act | bIAP inh | hIAP inh | hIAP act confirm
N#C/C(=N\Nc1ccc([N+](=O)[O-])cc1)C(N)=S | 0.65 | x | 34 | 0.66 | x | 35* | -9
CCNC(=O)Cc1c(OC)ccc2cc(Br)ccc12 | 0.57 | 1 | 0 | 1 | 4 | 43* | 16
N#C/C(=C\c1ccc(N2CCCCC2)c([N+](=O)[O-])c1)c1nn(-c2ccccc2)c(N)c1C#N | 0.81 | 0.9 | 16 | 0.84 | 12 | 19 | x
COC(=O)c1nn(-c2ccc(OC)cc2)ccc1=O | 0.94 | x | -1 | 1 | x | 6 | x
CCCCCc1c(C)nc(Nc2nc(C)c3cc(OC)ccc3n2)[nH]c1=O | 2.1* | 1.6 | 19 | 0.81 | -57 | -111 | 17
O=C(CSc1nc2c(c(=O)n1-c1ccc(F)cc1)SCC2)N1CCCC1 | 2.1* | 1 | -14 | 1.1 | -3 | -106 | 8
CCOC(=O)N1CCN(S(=O)(=O)c2c(C)nc3scc(C)n3c2=O)CC1 | 1.1 | x | -3 | 1 | x | -13 | x
CCc1csc(CCNC(=O)C2CCC(=O)N(CCc3cccc(F)c3)C2)n1 (configuration not stated) | 0.96 | x | 4 | 0.95 | x | 4 | x
CC(C)CC(=O)Nc1ccc(C(=O)NNC(=S)NC(=O)C2CCCCC2)cc1 | 2.6* | 0.9 | -18 | 1.2 | 10 | -162 | -5
CC(C)(C)OC(=O)NCCCCCNC(=O)c1[nH]cnc1C(=O)Nc1ccon1 | 2* | x | 11 | 0.89 | x | -105 | 9
O=C1/C(=C\c2ccc(O)c(O)c2)SC(=S)N1Cc1ccccc1 | 0.45 | x | 33 | 0.67 | x | 55* | -89
O=C(O)CNC(=O)c1ccccc1F | 0.94 | 0.9 | 5 | 0.95 | 6 | 6 | x
Cn1cc(C(=O)NS(=O)(=O)Nc2ccc(Br)cc2)c2ccccc21 | 0.62 | x | 1 | 0.99 | x | 38* | -7
COc1ccc(CC(=O)OCC(=O)Nc2cccc(C(C)=O)c2)cc1OC | 0.92 | x | -2 | 1 | x | 8 | x
Cc1ccc(C(=O)N(Cc2cccs2)C2CCS(=O)(=O)C2)cc1 (configuration not stated) | 0.58 | x | 5 | 0.95 | x | 42* | -3
CS(=O)(=O)c1ccc2nc(NC(=O)CCNC(=O)c3ccccc3Cl)sc2c1 | 1 | x | 0 | 1 | x | 0 | x
O=S(=O)(c1ccccc1)N1CCCC1c1cccs1 (configuration not stated) | 0.47 | x | 5 | 0.95 | x | 53* | -172*
CSCC[C@H](NC(=O)c1cccc(S(=O)(=O)N2CCCCCC2)c1)c1nc2ccccc2[nH]1 | 1.2 | x | -16 | 1.2 | x | -19 | x
Cc1ccc(S(=O)(=O)NCCC(=O)NNC(=O)COc2ccc(Br)cc2)cc1C | 2.5* | x | -6 | 1.1 | x | -148 | 41
Oc1cccc(/C=N/N=C/c2cccc(O)c2O)c1O | 2* | x | 36 | 0.64 | x | -101 | -57
O=C1SC(SCc2ccccc2)=N/C1=C\c1ccco1 | 0.92 | 0.8 | 25 | 0.75 | 21 | 8 | x
